# Assay results published in ChEMBL document CHEMBL1133857, “Beta 3 agonists. Part 1: evolution from inception to BMS-194449” (Bioorg Med Chem Lett, 2001).
# pKi: −log10 of the molar value.
# Columns and labels:
# [1] = molecular target: T1, Beta-3 adrenergic receptor (Homo sapiens, UniProt P13945); assay: Human beta-3 adrenergic receptor agonist activity by measurement of cAMP accumulation levels in CHO membranes expressing human beta-3 receptor.; type: functional, cell membranes
# In short: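 β3 intrinsic activity (% activation) measured in membranes from CHO cells transfected with human β3 adrenergic receptor.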
# Target sequence in this assay (P13945 whole entry, looked up): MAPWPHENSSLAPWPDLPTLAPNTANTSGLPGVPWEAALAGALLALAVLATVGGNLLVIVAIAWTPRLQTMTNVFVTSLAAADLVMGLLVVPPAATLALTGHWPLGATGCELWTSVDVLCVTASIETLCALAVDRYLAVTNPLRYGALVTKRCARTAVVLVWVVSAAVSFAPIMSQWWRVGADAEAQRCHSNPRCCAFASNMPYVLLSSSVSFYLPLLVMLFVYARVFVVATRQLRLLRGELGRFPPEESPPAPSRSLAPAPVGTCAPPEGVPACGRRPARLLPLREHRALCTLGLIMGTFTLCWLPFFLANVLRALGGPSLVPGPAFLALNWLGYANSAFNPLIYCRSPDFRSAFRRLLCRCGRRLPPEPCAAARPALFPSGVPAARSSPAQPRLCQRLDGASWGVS
# [2] = molecular target: Beta-2 adrenergic receptor and beta-3 adrenergic receptor (Homo sapiens) (UniProt P07550+P13945); assay: Selectivity as the ratio of Ki of beta-2 adrenergic receptor to the Ki of beta-3 adrenergic receptor.; type: protein assay
# In short: (§1)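 Ki at human β1, β2 and β3 adrenergic receptors measured by binding to membranes prepared from CHO cells transfected with each human receptor. Selectivity is expressed as the ratio of β1 or β2 Ki to β3 Ki.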
# [3] = molecular target: T1, Beta-3 adrenergic receptor; assay: Binding affinity against CHO cells transfected with human beta-3 adrenergic receptor in the presence of [125I]iodocyanopindolol; type: cell-based; in short: as §1
# Target sequence in this assay (P13945 whole entry): as the sequence (P13945 whole entry, looked up) above
# [4] = molecular target: Adrenergic receptor beta; ADRB1 & ADRB3 (Homo sapiens) (UniProt P08588+P13945); assay: Selectivity measured as the ratio of Ki of Beta-1 Adrenergic receptor to the Ki of Beta-3 Adrenergic receptor; type: protein assay; in short: as §1
# Chain of Adrenergic receptor beta; ADRB1 & ADRB3 (Homo sapiens) (P08588 whole entry, looked up): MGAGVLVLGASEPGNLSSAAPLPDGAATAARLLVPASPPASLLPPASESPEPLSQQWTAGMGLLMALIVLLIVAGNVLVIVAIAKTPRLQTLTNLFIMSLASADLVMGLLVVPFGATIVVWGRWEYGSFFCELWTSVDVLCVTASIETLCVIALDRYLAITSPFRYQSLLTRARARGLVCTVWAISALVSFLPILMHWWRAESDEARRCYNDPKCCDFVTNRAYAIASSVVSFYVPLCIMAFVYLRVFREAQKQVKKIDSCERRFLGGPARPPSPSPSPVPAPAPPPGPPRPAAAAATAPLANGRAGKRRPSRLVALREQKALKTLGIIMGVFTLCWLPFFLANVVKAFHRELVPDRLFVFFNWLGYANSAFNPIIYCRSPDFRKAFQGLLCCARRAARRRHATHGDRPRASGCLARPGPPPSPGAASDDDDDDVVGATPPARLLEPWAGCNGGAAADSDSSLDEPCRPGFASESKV
# Chain of Adrenergic receptor beta; ADRB1 & ADRB3 (Homo sapiens) (P13945 whole entry, looked up): as the sequence (P13945 whole entry, looked up) above
# [5] = Response of African green monkeys to iv injection measured as beta-1 margin before onset of tachycardia; type: functional, Cercopithecidae
# In short: (§2)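 Agonist given iv to ketamine-anesthetized African green monkeys. A β1 event is the onset of tachycardia, and a β2 event is a decrease in serum K+. Margin = dose producing statistically significant onset of the β1 or β2 event ÷ ED50 for lipolysis.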
# [6] = Response of African green monkeys to iv injection measured as beta-2 margin before decrease of serum K; type: functional, Cercopithecidae; in short: as §2
# [7] = Response of African green monkeys to lipolysis upon iv injection of compound; type: functional; conditions: Cercopithecidae
# In short: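 Agonist given iv to ketamine-anesthetized African green monkeys. Lipolysis is read as the rise in non-esterified fatty acids, and the ED50 is given in mg/kg. β3 mediation is checked by co-administration with propranolol 0.1 mg/kg.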
# [8] = species: Cavia porcellus; assay: Intrinsic activity as the acceleration in contraction of spontaneously beating guinea pig atria relative to that induced by isoproterenol; type: functional
SMILES,Intrinsic activity [1],Selectivity [2],pKi [3],Selectivity [4],Ratio of dose [5],Ratio of dose [6],ED50 [7],Intrinsic activity [8]
COc1cccc(C(Cc2ccccc2)NCC(O)c2ccc(O)c(NS(C)(=O)=O)c2)c1 (stereo unspecified),99%,2,6.64,16,–,–,–,–
CS(=O)(=O)Nc1cc(C(O)CN)ccc1O (stereo unspecified),93%,0.1,4.77,0.6,–,–,–,–
CN(C)C(=O)c1ccc(C(NC[C@H](O)c2ccc(O)c(NS(C)(=O)=O)c2)c2ccc(C(=O)N(C)C)cc2)cc1,43%,–,–,–,–,–,–,–
COc1ccc(C(NC[C@H](O)c2ccc(O)c(NS(C)(=O)=O)c2)(C(N)=O)c2ccc(OC)cc2)cc1,106%,10,6.66,3,–,–,–,–
COc1ccc([C@@H](Cc2ccccc2)NC[C@H](O)c2ccc(O)c(NS(C)(=O)=O)c2)cc1OC,112%,6,7.96,63,<3,3,0.03 mg/kg,–
CS(=O)(=O)Nc1cc(C(O)CNC(Cc2ccccc2)c2ccccc2)ccc1O (stereo unspecified),–,3,–,15,–,–,–,–
Cc1ccc(C(Cc2ccccc2)NCC(O)c2ccc(O)c(NS(C)(=O)=O)c2)cc1C (stereo unspecified),79%,3,6.88,43,–,–,–,–
COCc1ccc(C(NC[C@H](O)c2ccc(O)c(NS(C)(=O)=O)c2)c2ccc(COC)cc2)cc1,78%,13,6.01,46,–,–,–,–
CC(C)NCC(O)c1ccc(O)c(NS(C)(=O)=O)c1 (stereo unspecified) [SOTERENOL],109%,0.6,5.39,2,–,–,–,–
COC(=O)COc1ccc(CCNCC(O)c2ccc(O)c(NS(C)(=O)=O)c2)cc1 (stereo unspecified),79%,0.01,5.48,0.7,–,–,–,–
COc1ccc([C@H](Cc2ccccc2)NC[C@H](O)c2ccc(O)c(NS(C)(=O)=O)c2)cc1OC,93%,6,6.49,63,–,–,–,–
CS(=O)(=O)Nc1cc(C(O)CNCCc2ccccc2)ccc1O (stereo unspecified),91%,0.07,5.96,2,–,–,–,–
CS(=O)(=O)Nc1cc([C@@H](O)CNC(c2ccccc2)c2ccccc2)ccc1O,44%,5,5.24,5,–,–,–,–
CS(=O)(=O)Nc1cc(C(O)CNCCc2ccc(OCC(=O)O)cc2)ccc1O (stereo unspecified),77%,0.06,4.31,2,–,–,–,–
CS(=O)(=O)Nc1cc(C(O)CNC23CC4CC(CC(C4)C2)C3)ccc1O (stereo unspecified),110%,0.04,4.96,15,–,–,–,–
CS(=O)(=O)Nc1cc(C(O)CNC(Cc2ccccc2)c2ccc(Cl)c(Cl)c2)ccc1O (stereo unspecified),97%,1,6.38,9,–,–,–,–
COc1ccc(C(Cc2ccccc2)NCC(O)c2ccc(O)c(NS(C)(=O)=O)c2)c(OC)c1 (stereo unspecified),102%,3,7.15,37,–,–,–,–
CS(=O)(=O)Nc1cc([C@@H](O)CNC(c2ccc(OC(F)F)cc2)c2ccc(OC(F)F)cc2)ccc1O,77%,7,6.80,8,>6,>60,0.08 mg/kg,24%
C[C@H](Cc1ccc(OCC(=O)O)cc1)NC[C@H](O)c1cccc(Cl)c1,67%,–,–,–,–,–,–,–

SMILES,Intrinsic activity [1],Selectivity [2],pKi [3],Selectivity [4],Ratio of dose [5],Ratio of dose [6],ED50 [7],Intrinsic activity [8]
COc1ccc(C(Cc2ccccc2)NCC(O)c2ccc(O)c(NS(C)(=O)=O)c2)cc1 (stereo unspecified),99%,–,–,–,–,–,–,–
COC(=O)CCCCC(Cc1ccccc1)NCC(O)c1ccc(O)c(NS(C)(=O)=O)c1 (stereo unspecified),89%,5,6.24,26,–,–,–,–
CCc1ccc(C(Cc2ccccc2)NCC(O)c2ccc(O)c(NS(C)(=O)=O)c2)cc1CC (stereo unspecified),91%,0.5,6.28,6,–,–,–,–
CS(=O)(=O)Nc1cc(C(O)CNC(Cc2ccccc2)Cc2ccccc2)ccc1O (stereo unspecified),–,0.3,5.82,6,–,–,–,–
COc1ccc(C(C)(NC[C@H](O)c2ccc(O)c(NS(C)(=O)=O)c2)c2ccc(OC)cc2)cc1,79%,8,7.70,3,–,–,–,79%
CS(=O)(=O)Nc1cc(C(O)CNC(CCCCC(=O)O)Cc2ccccc2)ccc1O (stereo unspecified),57%,0.3,4.06,1,–,–,–,–
CS(=O)(=O)Nc1cc(C(O)CNC(CCCCCO)Cc2ccccc2)ccc1O (stereo unspecified),72%,0.5,6.32,10,–,–,–,–
COc1ccc(C(Cc2ccccc2)NCC(O)c2ccc(O)c(NS(C)(=O)=O)c2)cc1OC (stereo unspecified),105%,8,7.48,69,–,–,–,–
CS(=O)(=O)Nc1cc(C(O)CNC(Cc2ccccc2)C2CCCCC2)ccc1O (stereo unspecified),80%,0.7,5.37,7,–,–,–,–
COc1ccc(C(NC[C@H](O)c2ccc(O)c(NS(C)(=O)=O)c2)c2ccc(OC)cc2)cc1,100%,–,–,–,–,–,–,85%
CS(=O)(=O)Nc1cc(C(O)CNCc2ccccc2)ccc1O (stereo unspecified),–,0.25,4.90,2,–,–,–,–
COc1ccc(CCNCC(O)c2ccc(O)c(NS(C)(=O)=O)c2)cc1 (stereo unspecified),93%,0.3,6.32,4,–,–,–,–
CCC(C)(C)NCC(O)c1ccc(O)c(NS(C)(=O)=O)c1 (stereo unspecified),125%,0.03,5.43,0.3,–,–,–,–
COc1ccc(CCNCC(O)c2ccc(O)c(NS(C)(=O)=O)c2)cc1OC (stereo unspecified),110%,1,6.26,4,–,–,–,–
CS(=O)(=O)Nc1cc([C@@H](O)CNC(c2ccc(F)cc2)c2ccc(F)cc2)ccc1O,70%,2,5.55,3,–,–,–,48%
CNC(=O)CCCCC(Cc1ccccc1)NCC(O)c1ccc(O)c(NS(C)(=O)=O)c1 (stereo unspecified),104%,0.5,5.80,7,–,–,–,–
CCCCCC(Cc1ccccc1)NCC(O)c1ccc(O)c(NS(C)(=O)=O)c1 (stereo unspecified),77%,0.5,6.49,8,–,–,–,–
COc1ccc(CNCC(O)c2ccc(O)c(NS(C)(=O)=O)c2)cc1 (stereo unspecified),95%,2,5.81,22,–,–,–,–
CC(NC[C@H](O)c1ccc(O)c(NS(C)(=O)=O)c1)(c1ccc(OC(F)F)cc1)c1ccc(OC(F)F)cc1,94%,2,7.09,2,–,–,–,–
